Assay results of several laboratories.
Lines come from different studies, so protocols differ. ≈ marks a conversion by molar mass, not a printed value.

CC1SC2(CCCCC2)N(NC(=O)c2[nH]c3ccc(Cl)cc3c2-c2ccccc2)C1=O (stereo not shown)  EC50 (Enterovirus B; viral replication, inhibitor; Vero, B4): > 100 µM
C=C1CC[C@H](O)C/C1=C/C=C1\CCC[C@]2(C)[C@@H]([C@H](C)/C=C/[C@H](C)C(C)C)CC[C@@H]12  EC50 (Hepatitis C virus; viral replication, inhibitor, luciferase; GETYPE2A; 72 h, replicon): 14.2 µM
COC(=O)c1cc(-c2cccc(NC(=S)Nc3ccc(F)cc3)c2)on1  MIC (Acinetobacter baumannii; microbial growth, broth dilution; BAA1605): > 64 µg/mL
O=C(NN1C(=O)CSC12CCC(c1ccccc1)CC2)c1[nH]c2ccc(Cl)cc2c1-c1ccccc1 (stereo not shown)  EC50 (Enterovirus B; viral replication, inhibitor; Vero, B4): > 100 µM
C[n+]1c(/C=C/c2c[nH]c3ccccc23)cc(/C=C2\Sc3ccccc3N2CCCN2CCOCC2)c2ccccc21.[I-]  MIC (Acinetobacter baumannii; microbial growth, broth dilution; ATCC19606; drug-resistant strain): > 64 µg/mL
CC1CCCC2(C1)SC(C)C(=O)N2NC(=O)c1[nH]c2ccc(Cl)cc2c1-c1ccccc1 (stereo not shown)  EC50 (Enterovirus B; viral replication, inhibitor; Vero, B4): > 100 µM
COc1nc(N)nc2c1ncn2[C@@H]1O[C@H](COP(=O)(N[C@@H](C)C(=O)OCC(C)(C)C)Oc2cccc3ccccc23)[C@@H](O)[C@@]1(C)O (stereo partly shown)  EC90 (Hepatitis C virus; viral replication, inhibitor; GETYPE2A; 96 h, replicon): 0.0128 µM
Cc1c(NN=C(C#N)C2=NC(=O)CS2)c(=O)n(-c2ccccc2)n1C  inhibition zone (Acinetobacter baumannii; microbial growth, well diffusion; 100000 µg/mL): 27 mm
COC(=O)c1cc(-c2cccc(NC(=O)Nc3cc(OC)ccc3OC)c2)on1  MIC (Acinetobacter baumannii; microbial growth, broth dilution; BAA1605): > 64 µg/mL
COC(=O)N[C@H](C(=O)N1CCC[C@H]1c1ncc(-c2ccc(-c3cnc([C@@H]4CCCN4C(=O)[C@@H](NC(=O)OC)C(C)C)[nH]3)cc2)[nH]1)C(C)C  EC90 (Hepatitis C virus; viral replication, inhibitor; Huh-7, GETYPE1B; replicon): > 0.001 µM
COc1cccc(OC)c1C(=O)N[C@@H]1C(=O)N2[C@@H]1SC(C)(C)[C@@H]2C(=O)O  MIC (Acinetobacter baumannii; microbial growth, broth dilution; ATCC19606; drug-resistant strain): > 256 µg/mL
C=C1/C(=C\C=C2/CCC[C@]3(C)[C@@H]([C@H](C)CCCC(C)(C)O)CC[C@@H]23)C[C@@H](O)C[C@@H]1O  EC50 (Hepatitis C virus; viral replication, inhibitor, luciferase; GETYPE2A; 5 days, replicon): 4.71 µM
O=C(Nc1cccc(-c2cc(C(=O)O)no2)c1)Nc1ccc(Cl)c(Cl)c1  MIC (Acinetobacter baumannii; microbial growth, broth dilution; BAA1605): > 64 µg/mL
CC1CCN(CCCN2/C(=C/c3cc[n+](C)c4ccccc34)Sc3ccccc32)CC1.[I-]  MIC (Acinetobacter baumannii; microbial growth, broth dilution; ATCC19606; drug-resistant strain): 16 µg/mL
NC(=O)c1ncn([C@@H]2O[C@H](CO)[C@@H](O)[C@H]2O)n1  EC50 (Enterovirus B; viral replication, inhibitor; Vero, B4): > 250 µM
C=C1CC[C@H](O)C/C1=C/C=C1\CCC[C@]2(C)[C@@H]([C@H](C)CCCC(C)C)CC[C@@H]12  EC50 (Hepatitis C virus; viral replication, inhibitor, luciferase; BM4-5, GETYPE1B; 5 days, replicon): 3.8 µM
C=C[C@@H]1C[C@]1(NC(=O)[C@@H]1C[C@@H]2CN1C(=O)[C@H](C(C)(C)C)NC(=O)O[C@@H]1C[C@H]1CCCCCc1nc3ccc(OC)cc3nc1O2)C(=O)NS(=O)(=O)C1CC1  IC50 (Hepatitis C virus; viral replication, inhibitor, luciferase; Huh-7, GETYPE1B; 96 h, replicon): 0.0466 µM
COC(=O)c1cc(-c2cccc(NC(=O)Nc3cccc(C(F)(F)F)c3)c2)on1  MIC (Acinetobacter baumannii; microbial growth, broth dilution; BAA1605): > 64 µg/mL
CC1CCC2(CC1)SCC(=O)N2NC(=O)c1[nH]c2ccc(Cl)cc2c1-c1ccccc1 (stereo not shown)  EC50 (Enterovirus B; viral replication, inhibitor; Vero, B4): > 100 µM
COC(=O)c1cc(-c2cccc(NC(=O)Nc3cc(Cl)ccc3Cl)c2)on1  MIC (Acinetobacter baumannii; microbial growth, broth dilution; BAA1605): > 64 µg/mL
Cc1cc(/C=C2\Sc3ccccc3N2CCCN2CCCCC2)c2ccccc2[n+]1C.[I-]  MIC (Acinetobacter baumannii; microbial growth, broth dilution; ATCC19606; drug-resistant strain): 64 µg/mL
COC(=O)c1cc(-c2cccc(NC(=S)Nc3ccc(OC)cc3)c2)on1  MIC (Acinetobacter baumannii; microbial growth, broth dilution; BAA1605): > 64 µg/mL
CC1CCCC2(C1)SCC(=O)N2NC(=O)c1[nH]c2ccc(Cl)cc2c1-c1ccccc1 (stereo not shown)  EC50 (Enterovirus B; viral replication, inhibitor; Vero, B4): > 100 µM
COC(=O)c1cc(-c2cccc(NC(=S)Nc3ccc(C)cc3)c2)on1  MIC (Acinetobacter baumannii; microbial growth, broth dilution; BAA1605): > 64 µg/mL
CC1SC2(CCC(c3ccccc3)CC2)N(NC(=O)c2[nH]c3ccc(Cl)cc3c2-c2ccccc2)C1=O (stereo not shown)  EC50 (Enterovirus B; viral replication, inhibitor; Vero, B4): > 100 µM
CO[C@H]1/C=C/O[C@@]2(C)Oc3c(C)c(O)c4c(O)c(c(/C=N/N5CCN(C)CC5)c(O)c4c3C2=O)NC(=O)/C(C)=C\C=C\[C@H](C)[C@H](O)[C@@H](C)[C@@H](O)[C@@H](C)[C@H](OC(C)=O)[C@@H]1C  MIC (Acinetobacter baumannii; microbial growth, broth dilution; ATCC19606; drug-resistant strain): 1 µg/mL (≈ 1.22 µM)
CCCC1CCC2(CC1)SCC(=O)N2NC(=O)c1[nH]c2ccc(Cl)cc2c1-c1ccccc1 (stereo not shown)  EC50 (Enterovirus B; viral replication, inhibitor; Vero, B4): > 100 µM
COC(=O)c1cc(-c2cccc(NC(=O)Nc3ccc(C)cc3)c2)on1  MIC (Acinetobacter baumannii; microbial growth, broth dilution; BAA1605): > 64 µg/mL
